Assay results published in ChEMBL document CHEMBL1127636, “The development of cyclic sulfolanes as novel and high-affinity P2 ligands for HIV-1 protease inhibitors” (J Med Chem, 1994).
pIC50: −log10 of the molar value.

Key:
[1] = target: Human immunodeficiency virus type 1 protease (Human immunodeficiency virus 1, UniProt Q72874); assay: Inhibitory activity against HIV-1 protease
[2] = test system: Human immunodeficiency virus 1; assay: Inhibition of HIV-1 in MT-4 human T-lymphoid cells infected with IIIb isolate; format: functional; conditions: Human immunodeficiency virus 1, T-lymphoid; read-out: CIC95
Summary of the method: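 Unless otherwise indicated, each value is from a single determination (n = 1).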

Row | SMILES | pIC50 [1] | IC95 [2] [nM]
1 | C[C@H]1CS(=O)(=O)C[C@H]1OC(=O)N[C@@H](Cc1ccccc1)[C@H](O)CN1C[C@H]2CCCC[C@H]2C[C@H]1C(=O)NC(C)(C)C | 7.15 | 800
2 | CCC[C@H]1[C@@H](OC(=O)N[C@@H](Cc2ccccc2)[C@H](O)CN2C[C@H]3CCCC[C@H]3C[C@H]2C(=O)NC(C)(C)C)CCS1(=O)=O | 8.21 | 400
3 | CC(C)(C)NC(=O)[C@@H]1C[C@@H]2CCCC[C@@H]2CN1C[C@@H](O)[C@H](Cc1ccccc1)NC(=O)OC1CS(=O)(=O)C1 | 6.98 | –
4 | CC[C@H]1[C@@H](OC(=O)N[C@@H](Cc2ccccc2)[C@H](O)CN2C[C@H]3CCCC[C@H]3C[C@H]2C(=O)NC(C)(C)C)CCS1(=O)=O | – | 400
5 | CCCC[C@H]1[C@@H](OC(=O)N[C@@H](Cc2ccccc2)[C@H](O)CN2C[C@H]3CCCC[C@H]3C[C@H]2C(=O)NC(C)(C)C)CCS1(=O)=O | 7.83 | 400
6 | CC(C)[C@@H]1[C@H](OC(=O)N[C@@H](Cc2ccccc2)[C@H](O)CN2C[C@H]3CCC[C@H]3C[C@H]2C(=O)NC(C)(C)C)CCS1(=O)=O | 8.52 | 100
7 | CCC[C@@H]1[C@H](OC(=O)N[C@@H](Cc2ccccc2)[C@H](O)CN2C[C@H]3CCCC[C@H]3C[C@H]2C(=O)NC(C)(C)C)CCS1(=O)=O | 7.70 | 800
8 | C[C@@H]1OCC[C@@H]1OC(=O)N[C@@H](Cc1ccccc1)[C@H](O)CN1C[C@H]2CCCC[C@H]2C[C@H]1C(=O)NC(C)(C)C | – | 400
9 | CC(C)[C@@H]1[C@H](OC(=O)N[C@@H](Cc2ccccc2)[C@H](O)CN2C[C@H]3CCCC[C@H]3C[C@H]2C(=O)NC(C)(C)C)CCS1(=O)=O | 8.46 | 50
10 | C[C@H]1[C@@H](OC(=O)N[C@@H](Cc2ccccc2)[C@H](O)CN2C[C@H]3CCCC[C@H]3C[C@H]2C(=O)NC(C)(C)C)CCS1(=O)=O | – | 200
11 | CC(C)(C)NC(=O)[C@@H]1C[C@@H]2CCCC[C@@H]2CN1C[C@@H](O)[C@H](Cc1ccccc1)NC(=O)O[C@H]1CCCS(=O)(=O)C1 | 5.76 | –
12 | C[C@H]1OCC[C@H]1OC(=O)N[C@@H](Cc1ccccc1)[C@H](O)CN1C[C@H]2CCCC[C@H]2C[C@H]1C(=O)NC(C)(C)C | – | 1600
13 | CC(C)(C)NC(=O)[C@@H]1C[C@@H]2CCCC[C@@H]2CN1C[C@@H](O)[C@H](Cc1ccccc1)NC(=O)O[C@H]1CCOC1 | – | 800
14 | CC(C)(C)NC(=O)[C@@H]1C[C@@H]2CCCC[C@@H]2CN1C[C@@H](O)[C@H](Cc1ccccc1)NC(=O)O[C@@H]1CCCS(=O)(=O)C1 | 5.68 | –
15 | CC(C)[C@H]1[C@@H](OC(=O)N[C@@H](Cc2ccccc2)[C@H](O)CN2C[C@H]3CCCC[C@H]3C[C@H]2C(=O)NC(C)(C)C)CCS1(=O)=O | – | 200
16 | CC(C)(C)NC(=O)[C@@H]1C[C@@H]2CCCC[C@@H]2CN1C[C@@H](O)[C@H](Cc1ccccc1)NC(=O)O[C@H]1CCS(=O)(=O)C1 | 7.12 | 364
17 | CC(C)(C)NC(=O)[C@@H]1C[C@@H]2CCCC[C@@H]2CN1C[C@@H](O)[C@H](Cc1ccccc1)NC(=O)O[C@@H]1CCS(=O)(=O)C1 | – | > 800
18 | C[C@H]1[C@@H](OC(=O)N[C@@H](Cc2ccccc2)[C@H](O)CN2C[C@H]3CCC[C@H]3C[C@H]2C(=O)NC(C)(C)C)CCS1(=O)=O | 7.90 | 100
19 | CC(C)(C)NC(=O)[C@@H]1C[C@@H]2CCCC[C@@H]2CN1C[C@@H](O)[C@H](Cc1ccccc1)NC(=O)O[C@H]1CCSC1 | 6.88 | –
20 | C[C@@H]1[C@H](OC(=O)N[C@@H](Cc2ccccc2)[C@H](O)CN2C[C@H]3CCCC[C@H]3C[C@H]2C(=O)NC(C)(C)C)CCS1(=O)=O | – | 200
21 | CC(C)(C)NC(=O)[C@@H]1C[C@@H]2CCCC[C@@H]2CN1C[C@@H](O)[C@H](Cc1ccccc1)NC(=O)O[C@@H]1CCS(=O)(=O)[C@@H]1C1CCCC1 | 7.65 | 1500
22 | CC(C)(C)NC(=O)[C@@H]1C[C@@H]2CCCC[C@@H]2CN1C[C@@H](O)[C@H](Cc1ccccc1)NC(=O)O[C@H]1CCS(=O)(=O)[C@H]1C1CCCC1 | 8.21 | 400
23 | CC(C)(C)NC(=O)[C@@H]1C[C@@H]2CCCC[C@@H]2CN1C[C@@H](O)[C@H](Cc1ccccc1)NC(=O)O[C@@H]1CCSC1 | 6.66 | –
24 | C[C@@H]1CS(=O)(=O)C[C@@H]1OC(=O)N[C@@H](Cc1ccccc1)[C@H](O)CN1C[C@H]2CCCC[C@H]2C[C@H]1C(=O)NC(C)(C)C | 6.67 | 800
25 | CC[C@@H]1[C@H](OC(=O)N[C@@H](Cc2ccccc2)[C@H](O)CN2C[C@H]3CCCC[C@H]3C[C@H]2C(=O)NC(C)(C)C)CCS1(=O)=O | – | 800
26 | CCCC[C@@H]1[C@H](OC(=O)N[C@@H](Cc2ccccc2)[C@H](O)CN2C[C@H]3CCCC[C@H]3C[C@H]2C(=O)NC(C)(C)C)CCS1(=O)=O | 7.34 | 800
27 | CC(C)(C)NC(=O)[C@@H]1C[C@@H]2CCC[C@@H]2CN1C[C@@H](O)[C@H](Cc1ccccc1)NC(=O)O[C@H]1CCS(=O)(=O)C1 | 7.95 | > 200
28 | CC(C)(C)NC(=O)[C@@H]1C[C@@H]2CCC[C@@H]2CN1C[C@@H](O)[C@H](Cc1ccccc1)NC(=O)O[C@H]1CCOC1 | 7.21 | 400
29 | C[C@H]1C[C@@H](OC(=O)N[C@@H](Cc2ccccc2)[C@H](O)CN2C[C@H]3CCCC[C@H]3C[C@H]2C(=O)NC(C)(C)C)CS1(=O)=O | 5.80 | –
30 | C[C@@H]1C[C@H](OC(=O)N[C@@H](Cc2ccccc2)[C@H](O)CN2C[C@H]3CCCC[C@H]3C[C@H]2C(=O)NC(C)(C)C)CS1(=O)=O | 7.09 | > 400
